# The source made the active and inactive calls. The calls are words filed in the database; no cut-off is given here.
# How the values were obtained:
# Staphylococcus aureus [1] = experiment: Bacteriostatic activity against methicillin-resistant Staphylococcus aureus IA116-USA100 assessed as inhibition of bacterial growth by microtiter broth dilution method; format: functional, organism-based
# [2] = Inhibition of C-terminal His tagged Bacillus subtilis ClpY/ClpQ expressed in Escherichia coli BL21 (DE3) using Cbz-Gly-Gly-Leu-AMC as peptide substrate by Cheng-prusoff equation analysis
# Outline: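 Recombinant purified B. subtilis ClpYQ was used for inhibition kinetics. Peptide hydrolysis of the fluorogenic substrate Cbz-GGL-AMC at 100 μM was followed over a range of compound concentrations to give a dose-response curve.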
# Enterococcus faecalis [3] = experiment: Bacteriostatic activity against vancomycin resistant Enterococcus faecalis NJ3 assessed as inhibition of bacterial growth by microtiter broth dilution method; format: functional, organism-based
# Staphylococcus aureus [4] = experiment: Bacteriostatic activity against methicillin-resistant Staphylococcus aureus LAC-Fitz-USA300 assessed as inhibition of bacterial growth by microtiter broth dilution method; format: functional, organism-based
# Enterococcus faecalis [5] = experiment: Antibiotic activity against vancomycin resistant Enterococcus faecalis NJ3 assessed as inhibition of bacterial growth incubated for 16 hrs by microtiter broth dilution method; format: functional
# Outline: (§1)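 Microtiter broth dilution assay in liquid medium, run alongside MBC determination, against a Gram-positive panel; the MIC was read as growth inhibition.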
# Staphylococcus aureus [6] = experiment: Antibiotic activity against methicillin-resistant Staphylococcus aureus MN8-USA200 assessed as inhibition of bacterial growth incubated for 16 hrs by microtiter broth dilution method; format: functional; outline: as §1
# Staphylococcus aureus [7] = experiment: Bacteriostatic activity against methicillin-resistant Staphylococcus aureus MN8-USA200 assessed as inhibition of bacterial growth by microtiter broth dilution method; format: functional, organism-based
# Pseudomonas aeruginosa [8] = experiment: Antibiotic activity against Pseudomonas aeruginosa PA01 assessed as inhibition of bacterial growth incubated for 16 hrs by microtiter broth dilution method; format: functional
# Staphylococcus aureus [9] = experiment: Antibiotic activity against methicillin-resistant Staphylococcus aureus MW2-USA400 assessed as inhibition of bacterial growth incubated for 16 hrs by microtiter broth dilution method; format: functional; outline: as §1
# Staphylococcus aureus [10] = experiment: Bacteriostatic activity against methicillin-resistant Staphylococcus aureus MW2-USA400 assessed as inhibition of bacterial growth by microtiter broth dilution method; format: functional, organism-based
# Staphylococcus aureus [11] = experiment: Antibiotic activity against methicillin-resistant Staphylococcus aureus IA116-USA100 assessed as inhibition of bacterial growth incubated for 16 hrs by microtiter broth dilution method; format: functional; outline: as §1
# Staphylococcus aureus [12] = experiment: Inhibition of ClpX/ClpP activity in methicillin-resistant Staphylococcus aureus USA300 assessed as increase in urease activation incubated of overnight by phenol red dye based microplate reader analysis
# Outline: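 Cell-based ClpXP readout in MRSA USA300 grown in Christensen's urea medium with phenol red indicator. ClpXP inhibition raises urease activity, which hydrolyses urea and releases ammonia, and the rising pH turns the medium from yellow to red. Minimum effective concentration (MEC) was taken as the lowest level that raised urease activity above background.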
# Pseudomonas aeruginosa [13] = experiment: Bacteriostatic activity against Pseudomonas aeruginosa PA01 assessed as inhibition of bacterial growth by microtiter broth dilution method; format: functional, organism-based
# Staphylococcus aureus [14] = experiment: Antibiotic activity against methicillin-resistant Staphylococcus aureus LAC-Fitz-USA300 assessed as inhibition of bacterial growth incubated for 16 hrs by microtiter broth dilution method; format: functional; outline: as §1
# [15] = Cytotoxicity against human A549 cells assessed as number of viable cells at 100 uM incubated for 24 hrs by calcein-AM and ethidium homodimer-1 staining based flow cytometry; format: toxicity, cell-based; settings: read-out: Activity
# Outline: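 A549 human lung epithelial carcinoma cells were incubated with compound at up to 100 μM and stained with calcein-AM and ethidium homodimer-1. Viable and dead fractions were determined by confocal microscopy and flow cytometry, against a vehicle control.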
# [16] = Toxicity in sheep RBC assessed as induction of hemolysis at 200 uM and measured after 1 hr relative to control; format: cell-based, Ovis aries, Erythrocyte; settings: sheep red blood cells, read-out: Activity
# Outline: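 Hemolytic activity was measured as percent lysis of sheep erythrocytes, with compound tested up to 200 μM.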
# Staphylococcus aureus [17] = experiment: Antibiotic activity against methicillin-resistant Staphylococcus aureus USA300 assessed as inhibition of bacterial growth incubated for 16 hrs in presence of BSA by microtiter broth dilution method; format: functional
# Outline: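 MIC by microtiter broth dilution against MRSA USA300, with bovine serum albumin added to the medium to assess the effect of protein binding.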
# Escherichia coli = experiment: Antibiotic activity against Escherichia coli with delta.tolC mutation assessed as inhibition of bacterial growth by microtiter broth dilution method; format: functional, organism-based
Compound,Activity (Staphylococcus aureus [1]),Ki [2],Activity (Enterococcus faecalis [3]),Activity (Staphylococcus aureus [4]),MIC (Enterococcus faecalis [5]),MIC (Staphylococcus aureus [6]),Activity (Staphylococcus aureus [7]),MIC (Pseudomonas aeruginosa [8]),MIC (Staphylococcus aureus [9]),Activity (Staphylococcus aureus [10]),MIC (Staphylococcus aureus [11]),MEC (Staphylococcus aureus [12]),Activity (Pseudomonas aeruginosa [13]),MIC (Staphylococcus aureus [14]),"viability at 24 h, 100 µM [15]","hemolysis at 1 h, 200 µM [16]",MIC (Staphylococcus aureus [17]),Activity (Escherichia coli)
CCCCCCc1c(O)c(Cl)cc2c1OC1(C2=O)C(Cl)=C(Cl)C(=O)N1Cc1ccc(C(F)(F)F)cc1 (stereo unspecified),Active,570 nM,Active,Active,2 µg/mL,2 µg/mL,Active,> 32 µg/mL,2 µg/mL,Active,2 µg/mL,1 µg/mL,Active,2 µg/mL,–,–,–,–
Cc1c(O)c(Cl)cc2c1OC1(C2=O)C(Cl)=C(Cl)C(=O)N1C (stereo unspecified),Active,–,Active,Active,> 32 µg/mL,> 32 µg/mL,Active,> 32 µg/mL,> 32 µg/mL,Active,> 32 µg/mL,–,Active,> 32 µg/mL,–,–,–,–
CCCCCCN1C(=O)C(Cl)=C(Cl)C12Oc1c(cc(Cl)c(O)c1C)C2=O (stereo unspecified),Active,–,Active,Active,8 µg/mL,4 µg/mL,Active,> 32 µg/mL,8 µg/mL,Active,4 µg/mL,–,Active,4 µg/mL,–,–,–,–
CCCCCCc1c(O)c(Cl)cc2c1OC1(C2=O)C(Cl)=C(Cl)C(=O)N1CCc1ccccc1 (stereo unspecified),Active,410 nM,Active,Active,1 µg/mL,0.5 µg/mL,Active,> 32 µg/mL,0.5 µg/mL,Active,1 µg/mL,0.25 µg/mL,Active,0.5 µg/mL,> 95%,< 5%,–,–
CCCCCCc1c(O)c(Cl)cc2c1OC1(C2=O)C(Cl)=C(Cl)C(=O)N1Cc1ccc(C)cc1 (stereo unspecified),Active,150 nM,Active,Active,1 µg/mL,0.5 µg/mL,Active,> 32 µg/mL,0.5 µg/mL,Active,1 µg/mL,0.25 µg/mL,Active,0.5 µg/mL,–,–,–,–
CCCCCCCCCCCCN1C(=O)C(Cl)=C(Cl)C12Oc1c(cc(Cl)c(O)c1C)C2=O (stereo unspecified),Active,1000 nM,Active,Active,0.5 µg/mL,2 µg/mL,Active,> 32 µg/mL,2 µg/mL,Active,2 µg/mL,0.5 µg/mL,Active,1 µg/mL,–,–,–,–
CCCCCCCCCCCCN1C(=O)C(Cl)=C(Cl)C12Oc1c(cc(Cl)c(O)c1CCCCCC)C2=O (stereo unspecified),Active,–,Active,Active,8 µg/mL,16 µg/mL,Active,> 32 µg/mL,8 µg/mL,Active,8 µg/mL,–,Active,16 µg/mL,–,–,–,–
CCCCCCc1c(O)c(Cl)cc2c1OC1(C2=O)C(Cl)=C(Cl)C(=O)N1Cc1ccccc1 (stereo unspecified),Active,580 nM,Active,Active,2 µg/mL,1 µg/mL,Active,> 32 µg/mL,2 µg/mL,Active,1 µg/mL,0.25 µg/mL,Active,1 µg/mL,–,–,–,–
C=CCN1C(=O)C(Cl)=C(Cl)C12Oc1c(cc(Cl)c(O)c1CCCCCC)C2=O (stereo unspecified),Active,–,Active,Active,8 µg/mL,4 µg/mL,Active,> 32 µg/mL,4 µg/mL,Active,4 µg/mL,–,Active,4 µg/mL,–,–,–,–
C=CCN1C(=O)C(Cl)=C(Cl)C12Oc1c(cc(Cl)c(O)c1C)C2=O (stereo unspecified),Active,–,Active,Active,> 32 µg/mL,> 32 µg/mL,Active,> 32 µg/mL,> 32 µg/mL,Active,> 32 µg/mL,–,Active,> 32 µg/mL,–,–,–,–
Cc1c(O)c(Cl)cc2c1OC1(C2=O)C(Cl)=C(Cl)C(=O)N1Cc1ccccc1 (stereo unspecified),Active,–,Active,Active,> 32 µg/mL,> 32 µg/mL,Active,> 32 µg/mL,32 µg/mL,Active,> 32 µg/mL,–,Active,32 µg/mL,–,–,–,–
Cc1c(O)c(Cl)cc2c1OC1(C2=O)C(Cl)=C(Cl)C(=O)N1Cc1ccc(C(F)(F)F)cc1 (stereo unspecified),Active,–,Active,Active,32 µg/mL,16 µg/mL,Active,> 32 µg/mL,16 µg/mL,Active,16 µg/mL,–,Active,16 µg/mL,–,–,–,–
CCCCCCc1c(O)c(Cl)cc2c1OC1(C2=O)C(Cl)=C(Cl)C(=O)N1CCCCCC (stereo unspecified),Active,1300 nM,Active,Active,2 µg/mL,1 µg/mL,Active,> 32 µg/mL,1 µg/mL,Active,1 µg/mL,0.067 µg/mL,Active,1 µg/mL,> 95%,< 5%,32 µg/mL,–
CCCCCCc1c(O)c(Cl)cc2c1OC1(C2=O)C(Cl)=C(Cl)C(=O)N1C (stereo unspecified),Active,3200 nM,Active,Active,8 µg/mL,4 µg/mL,Active,> 32 µg/mL,4 µg/mL,Active,4 µg/mL,1 µg/mL,Active,4 µg/mL,> 95%,< 15%,> 32 µg/mL,Active

# Source: ChEMBL document CHEMBL5104117, “Armeniaspirol analogues with more potent Gram-positive antibiotic activity show enhanced inhibition of the ATP-dependent proteases ClpXP and ClpYQ” (RSC Med Chem, 2022)
